Source: PMC3752283 (The Analyst, 2013)
Positions of bridges follow the written chain, without caps; N, C: chain ends. Non-standard residues stand in square brackets, D forms with d. Residues, ends and D or L forms follow the SMILES beside them. *: point of attachment. 6FAM = O=C1OC2(c3ccc(O)cc3Oc3cc(O)ccc32)c2cc(C(=O)*)ccc21; PEG3 = NCCOCCOCCOCCC(=O)O

Assay: Lysate degradation assay
Type: in vitro ADME, mouse
Details: for time for 90% degradation of the peptide: Baf/BCR-ABL cell lysate, 3 mg mL^-1 protein, 2 μM peptide, 37 °C, CE-LIF; for half-life at 2 μM: mouse, Baf/BCR-ABL cell lysate (cytosolic), pH 7.4
Outline: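 Mouse B-cell lymphoma Baf/BCR-ABL cells washed and resuspended in cold ECB (pH 7.4), then lysed by three cycles of liquid nitrogen (1 min) and 37 °C thaw; supernatant kept after 14,000 × g, 4 °C, 5 min. Peptide at 2 μM in lysate (3 mg mL−1 protein), 37 °C, triplicate. Timed aliquots quenched with HCl (100 mM final) and 95 °C for 4 min. Intact fraction = intact-peak area / total peak area.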

SMILES	time for 90% degradation of the peptide	increase in half-life over the control peptide (Baf/BCR-ABL cytosolic lysate)	half-life at 2 μM
CC[C@H](C)[C@H](NC(=O)[C@H](C)NC(=O)[C@H](CCC(=O)O)NC(=O)[C@H](CCCCNC(=O)c1ccc2c(c1)C1(OC2=O)c2ccc(O)cc2Oc2cc(O)ccc21)NC(=O)CCOCCOCCOCCNC(=O)CCOCCOCCOCCNC(=O)[C@H](CCCNC(=N)N)NC(=O)CNC(=O)[C@H]1CCCN1C(=O)[C@@H](N)Cc1c[nH]c2ccccc12)C(=O)N[C@@H](Cc1ccc(O)cc1)C(=O)N[C@@H](C)C(=O)N[C@@H](C)C(=O)N1CCC[C@H]1C(=O)N[C@@H](Cc1ccccc1)C(=O)N[C@@H](C)C(=O)N[C@@H](CCCCN)C(=O)N[C@@H](CCCCN)C(=O)N[C@@H](CCCCN)C(N)=O [Peptide 2] (H-W[dP]GR[PEG3][PEG3]K(6FAM)EAIYAAPFAKKK-NH2; N-terminus assumed)	≤ 10 min	~10 fold	4.8 ± 0.4 min
CC[C@H](C)[C@H](NC(=O)[C@H](C)NC(=O)[C@H](CCC(=O)O)NC(=O)[C@H](CCCCNC(=O)c1ccc2c(c1)C1(OC2=O)c2ccc(O)cc2Oc2cc(O)ccc21)NC(=O)CCOCCOCCOCCNC(=O)CCOCCOCCOCCNC(=O)[C@@H]1CSCC(=O)N[C@@H](Cc2c[nH]c3ccccc23)C(=O)N2CCC[C@@H]2C(=O)NCC(=O)N[C@@H](CCCNC(=N)N)C(=O)N1)C(=O)N[C@@H](Cc1ccc(O)cc1)C(=O)N[C@@H](C)C(=O)N[C@@H](C)C(=O)N1CCC[C@H]1C(=O)N[C@@H](Cc1ccccc1)C(=O)N[C@@H](C)C(=O)N[C@@H](CCCCN)C(=O)N[C@@H](CCCCN)C(=O)N[C@@H](CCCCN)C(N)=O [Peptide 4] ({CH2CO}-W[dP]GRC[PEG3][PEG3]K(6FAM)EAIYAAPFAKKK-NH2; thioether N-5)	25 min		9.2 ± 1.2 min
